# Screens as filed in PubChem BioAssay.
# Sampled rows, rich in hits. Any-hit rate of the full collection: about 2.8%.
# E-sel inducer = induces E-selectin expression in human endothelial cells; P16581; HUVEC E-selectin immunofluorescence imaging; normalized: neutral wells 0, TNF-alpha wells 100; activation, % at 7.58 µM; 260,000 tested, 0.37% active; AID 686992;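 active = mean E-selectin-positive cell signal at least 10% of the positive control, reached in at least 60% of replicates, without over 20% cell loss; inconclusive = no rule given, readout overlaps actives, possibly toxicity-flagged; inactive = the rest, including those meeting only one limit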
#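 System: HUVEC / Compound: single concentration / Signal: immunofluorescence imaging / Read-out: percent E-selectin-positive cells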
# SIRT5 inh = blocks human SIRT5 desuccinylation of peptide; Purified SirT5, succinyl-peptide AMC, trypsin-coupled fluorescence; inhibition, % at 15 µM; 330,000 tested, 1.1% active; in the data active = inhibition above about 15%; inconclusive = no clear call, values can overlap the other calls
# Target sequence (Q9NXA8 whole entry, looked up): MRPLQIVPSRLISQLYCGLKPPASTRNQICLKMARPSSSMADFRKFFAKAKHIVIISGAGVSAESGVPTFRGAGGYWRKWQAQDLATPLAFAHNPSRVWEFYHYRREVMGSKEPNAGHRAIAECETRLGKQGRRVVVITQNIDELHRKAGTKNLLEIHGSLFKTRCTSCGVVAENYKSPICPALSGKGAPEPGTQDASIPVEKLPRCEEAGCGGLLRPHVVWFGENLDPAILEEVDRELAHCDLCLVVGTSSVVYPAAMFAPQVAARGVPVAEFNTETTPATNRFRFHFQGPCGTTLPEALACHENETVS
# DENV2 CPE rescue = inhibitors of DENV2 cytopathic effect; CPE inhibition, % at 9.99 µM; 350,000 tested, 1.7% active; DENV2-infected cells, cytopathic effect rescue, plate reader; in the data active = CPE inhibition above about 20%, passing the limit was not always enough; inconclusive = no clear call, values can overlap the other calls; tested in BHK-21 cells;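 note: 0% = median of neutral control wells and 100% = median of positive control wells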
# The depositor's hits bear a star; ? = inconclusive; . = no result given.
SMILES,E-sel inducer,SIRT5 inh,DENV2 CPE rescue
O=C(Nc1ccnn1C1CCN(Cc2ccc(OC(F)F)cc2)CC1)C1CCCC1,.,19*,?
C[C@H]1CN([C@@H](C)CO)C(=O)Cc2cc(NS(=O)(=O)c3cccs3)ccc2O[C@@H]1CN(C)S(=O)(=O)c1cccs1,0,.,.
O=C(C[C@@H]1CC[C@@H]2[C@H](COC[C@@H](O)CN2C(=O)c2ccncc2)O1)NC1CCC1,0,-1,9
COc1ccc(S(=O)(=O)N2CCCCN3[C@H](CO)[C@H](c4ccc(C#CC(C)C)cc4)[C@H]3C2)cc1,0,20*,-25
COc1ccc2c3c(n(C)c2c1)[C@@H](CO)N(CC1CC1)CC31CN(S(=O)(=O)c2cccs2)C1,0,-1,15
CO[C@H]1CN(C)C(=O)c2cc(NC(=O)Nc3ccc(Cl)c(Cl)c3)ccc2OC[C@H](C)NC[C@H]1C,1,8,.
COc1ccc(-c2ccc([C@@H]3[C@@H](CO)N(C(=O)NC4CCCC4)[C@H]3C#N)cc2)cc1,0,3,22*
CCCN1C[C@@H](C)[C@@H](OC)CN(C)C(=O)c2ccc(NC(=O)Nc3ccccc3F)cc2OC[C@H]1C,0,4,8
COc1ccc(NC(=O)Nc2ccc3c(c2)CC(=O)N([C@@H](C)CO)C[C@@H](C)[C@H](CN(C)C(=O)Nc2ccccc2)O3)cc1,0,1,16
Cc1noc(C)c1NC(=O)Nc1ccc2c(c1)C(=O)N([C@@H](C)CO)C[C@@H](C)[C@H](CN(C)C(=O)NC1CCCCC1)OCCCC[C@H](C)O2,0,-4,11
CCCC#Cc1ccc([C@H]2[C@@H](CO)N(C(=O)NC(C)C)[C@@H]2CNC(C)=O)cc1,0,-1,1
CCNC(=O)C[C@@H]1CC[C@H]2[C@H](COc3ccc(NS(=O)(=O)c4ccccc4C)cc3C(=O)N2C)O1,0,5,6
COc1ccc([Si](C)(C)[C@H]2[C@H](CCO)O[C@@]3(C(=O)N4c5c(cc(OC)cc53)C(C)=CC4(C)C)[C@@H]2C)cc1,.,13,9
Cc1ccc(S(=O)(=O)N(C)C[C@@H]2OCCCC[C@@H](C)Oc3ccc(NS(=O)(=O)c4c(C)noc4C)cc3C(=O)N([C@@H](C)CO)C[C@@H]2C)cc1,.,5,-10
C[C@@H]1CN([C@@H](C)CO)C(=O)c2cc(NC(=O)Cc3cn(C)c4ccccc34)ccc2O[C@H]1CN(C)S(=O)(=O)c1ccc(F)cc1,1,0,16
O=C(C1CC1)N1CC[C@@H]2[C@H]1c1cc(C#Cc3ccccc3F)ccc1N[C@@H]2CO,0,.,29*
O=C(C[C@@H]1CC[C@H](NS(=O)(=O)c2ccc(F)cc2)[C@H](CO)O1)NC1CCC1,0,-5,-10
CO[C@@H](CN(C)C(=O)c1ccc2c(c1)OCO2)[C@@H](C)CN([C@H](C)CO)S(=O)(=O)c1ccc(C)cc1,0,-13,-3
C[C@H]1CN([C@@H](C)CO)C(=O)Cc2cc(NS(=O)(=O)c3ccc(F)cc3)ccc2O[C@@H]1CN(C)Cc1ccc(C(F)(F)F)cc1,0,20*,4
COCCN1C(=O)c2ccccc2C1c1nnnn1-c1ccc2c(c1)OCCO2 (stereo not drawn),4,9,-8
COc1ccc(S(=O)(=O)N(C)C[C@H]2OCCCC[C@H](C)Oc3ccc(NS(=O)(=O)c4ccc(F)cc4)cc3C(=O)N([C@H](C)CO)C[C@H]2C)cc1,1,23*,-2
CSc1ccccc1OCc1cc(C(=O)N2CCN(c3ccccc3)CC2C)no1 (stereo not drawn),-1,-4,-3
CC(C)NC(=O)Nc1cccc2c1O[C@@H](CN(C)Cc1ccc(Cl)c(Cl)c1)[C@@H](C)CN([C@H](C)CO)C2=O,44*,-7,-2
CCCC#Cc1ccc2c(c1)O[C@@H](CN(C)C(=O)Nc1ccccc1F)[C@@H](C)CN([C@H](C)CO)S2(=O)=O,0,3,2
O=[N+]([O-])c1ccc(O)c(/C=N/n2cnc3ccccc32)c1,.,3,70*
SMILES,E-sel inducer,SIRT5 inh,DENV2 CPE rescue
O=C(Nc1ccc2c(c1)OCCO2)C(c1ccnc2ccccc12)n1c(=O)c(-c2ccco2)nc2ccccc21 (stereo not drawn),0,-2,50*
COc1ccc(-c2nc3c(C)cc(Br)cn3c2Cc2ccccc2)cc1OC,1,-3,-15
O=C(C[C@H]1CC[C@@H]2[C@H](COC[C@H](O)CN2C(=O)C2CCCC2)O1)NCc1ccncc1,0,-5,30*
CN1CCN(C(=O)C[C@H]2C[C@H]3c4cc(NC(=O)c5ccc6c(c5)OCO6)ccc4O[C@H]3[C@H](CO)O2)CC1,0,1,6
O=C([C@H]1[C@H](CO)[C@H]2Cn3c(cccc3=O)[C@@H]1N2CC1CCCC1)N1CCOCC1,0,2,23*
O=C(COc1ccccc1)N/N=C/c1ccc2c(c1)OCO2,1,21*,4
CO[C@H]1CN(C)C(=O)c2cc(NS(=O)(=O)c3ccc(Oc4ccccc4)cc3)ccc2OC[C@H](C)NC[C@H]1C,0,28*,4
C[C@H](CO)N1C[C@H](C)[C@@H](CN(C)Cc2ccc(Cl)c(Cl)c2)Oc2ccc(NS(=O)(=O)c3ccc(F)cc3)cc2CC1=O,4,.,.
CNC[C@H]1OCCCC[C@@H](C)Oc2ccc(NC(=O)Nc3ccc4c(c3)OCO4)cc2C(=O)N([C@H](C)CO)C[C@@H]1C,0,-3,-1
Cc1noc(C)c1S(=O)(=O)N(C)C[C@@H]1Oc2ccc(NC(=O)CCCCCC(=O)Nc3ccccc3N)cc2CC(=O)N([C@@H](C)CO)C[C@@H]1C,0,3,29*
COc1cccc(CNC(=O)C[C@H]2CC[C@H](NS(=O)(=O)c3ccccc3OC)[C@H](CO)O2)c1,0,14,0
Cc1cccc(N(CC(=O)NC(C)(C)C)C(=O)CNC(=O)c2cccs2)c1C,0,2,44*
Cc1cccc(OCC(=O)N/N=C/c2ccc3c(c2)OCO3)c1,.,1,.
Cc1ccc(S(=O)(=O)N(C)C[C@@H]2Oc3ccc(N(C)C)cc3CC(=O)N([C@@H](C)CO)C[C@H]2C)cc1,0,-4,-3
CC(Sc1nc2cc(Cl)ccc2s1)C(=O)Nc1cccc(S(=O)(=O)N2CCOCC2)c1 (stereo not drawn),.,-2,33*
O=C(Nc1cc(F)ccc1F)N[C@@H]1CC[C@H](CCNC(=O)c2cnccn2)O[C@@H]1CO,0,-2,34*
CO[C@H]1CN(C)C(=O)c2cc(NC(C)=O)ccc2OC[C@@H](C)N(C(=O)CN2CCOCC2)C[C@@H]1C,0,0,-8
O=C(COc1ccc(Cl)cc1Cl)Nc1ccc(Cl)cn1,.,1,5
O=C(CCN1CCCCC1)N[C@@H]1CC[C@@H](CCn2cc(-c3ccccc3)nn2)O[C@H]1CO,0,-2,1
C[C@@H]1CN([C@@H](C)CO)S(=O)(=O)c2ccc(C#CC3CCCCC3)cc2O[C@@H]1CN(C)C,0,-3,?
C[C@H]1CN([C@@H](C)CO)C(=O)Cc2cc(NC(=O)Nc3ccc(C(F)(F)F)cc3)ccc2O[C@@H]1CN(C)Cc1ccc(-c2ccccc2)cc1,0,6,-12
Cc1ccc(NS(=O)(=O)c2ccc(NC(=O)C3CC3)cc2)cc1C,.,-3,1
